# Data: ChEMBL document CHEMBL4811308, “Design, synthesis and broad spectrum antibreast cancer activity of diarylindoles via induction of apoptosis in aggressive breast cancer cells” (Bioorg Med Chem, 2021)
# Legend:
# Assay type in all cases: organism-based
# [1] = Acute toxicity in Swiss albino mouse assessed as creatinine level at 50 mg/kg, po administered once and observed for 7 days (reference value: 0.11 +/- 0.03 mg/dL); details: in vivo, 168 h, time 7 day
# [2] = Acute toxicity in Swiss albino mouse assessed as cholesterol level at 50 mg/kg, po administered once and observed for 7 days (reference value: 122.05 +/- 8.12 mg/dl); details: in vivo, 168 h, time 7 day
# [3] = Acute toxicity in Swiss albino mouse assessed as hemoglobin level at 50 mg/kg, po administered once and observed for 7 days (reference value: 17.35 +/- 0.3 gm/dl); details: in vivo, 168 h, time 7 day
# [4] = Acute toxicity in Swiss albino mouse assessed as triglyceride level at 300 mg/kg, po administered once and observed for 7 days (reference value: 81.12 +/- 7.75 mg/dl); details: in vivo, 168 h, time 7 day
# [5] = Acute toxicity in Swiss albino mouse assessed as effect on posture at 5 to 300 mg/kg, po administered once and observed for 7 days; details: in vivo, 168 h, dose 5-300 mg/kg, time 7 day
# Method in brief: (§1)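 Acute oral toxicity per OECD guideline 423; mice 20–25 g, 3 male + 3 female per group, acclimatized 7 days at 22 ± 5 °C, 12 h light/dark. Compound dissolved in minimal DMSO, diluted in 0.7% CMC, single oral dose of 5, 50 or 300 mg/kg; controls given vehicle only. Clinical signs checked hourly on dosing day, then daily. Samples and body weights taken on day 7.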
# [6] = Acute toxicity in Swiss albino mouse assessed as hemoglobin level at 5 mg/kg, po administered once and observed for 7 days (reference value: 17.35 +/- 0.3 gm/dl); details: in vivo, 168 h, time 7 day
# [7] = Acute toxicity in Swiss albino mouse assessed as creatinine level at 300 mg/kg, po administered once and observed for 7 days (reference value: 0.11 +/- 0.03 mg/dL); details: in vivo, 168 h, time 7 day
# [8] = Acute toxicity in Swiss albino mouse assessed as WBC level at 5 mg/kg, po administered once and observed for 7 days (reference value: 8.55 +/- 2.71 /mm3); details: in vivo, 168 h, time 7 day
# [9] = Acute toxicity in Swiss albino mouse assessed as SGPT level at 50 mg/kg, po administered once and observed for 7 days (reference value: 12.65 +/- 2.98 U/L); details: in vivo, 168 h, time 7 day
# [10] = Acute toxicity in Swiss albino mouse assessed as RBC level at 5 mg/kg, po administered once and observed for 7 days (reference value: 9.21 +/- 0.32 /mm3); details: in vivo, 168 h, time 7 day
# [11] = Acute toxicity in Swiss albino mouse assessed as effect on gait at 5 to 300 mg/kg, po administered once and observed for 7 days; details: in vivo, 168 h, dose 5-300 mg/kg, time 7 day; method in brief: as §1
# [12] = Acute toxicity in Swiss albino mouse assessed as relative heart weight at 5 to 300 mg/kg, po administered once and observed for 7 days; details: in vivo, 168 h, dose 5-300 mg/kg, time 7 day; method in brief: as §1
# [13] = Acute toxicity in Swiss albino mouse assessed as body weight at 50 mg/kg, po administered once and observed for 7 days (reference value: 22.75 +/- 0.93 gm); details: in vivo, 168 h, time 7 day
# [14] = Acute toxicity in Swiss albino mouse assessed as absolute liver weight at 5 to 300 mg/kg, po administered once and observed for 7 days; details: in vivo, 168 h, dose 5-300 mg/kg, time 7 day; method in brief: as §1
# [15] = Acute toxicity in Swiss albino mouse assessed as ALP level at 50 mg/kg, po administered once and observed for 7 days (reference value: 123.22 +/- 16.04 U/L); details: in vivo, 168 h, time 7 day
# [16] = Acute toxicity in Swiss albino mouse assessed as creatinine level at 5 mg/kg, po administered once and observed for 7 days (reference value: 0.11 +/- 0.03 mg/dL); details: in vivo, 168 h, time 7 day
# [17] = Acute toxicity in Swiss albino mouse assessed as mortality at 5 to 300 mg/kg, po administered once and observed for 7 days; details: in vivo, 168 h, dose 5-300 mg/kg, time 7 day; method in brief: as §1
# [18] = Acute toxicity in Swiss albino mouse assessed as cholesterol level at 300 mg/kg, po administered once and observed for 7 days (reference value: 122.05 +/- 8.12 mg/dl); details: in vivo, 168 h, time 7 day
# [19] = Acute toxicity in Swiss albino mouse assessed as RBC level at 300 mg/kg, po administered once and observed for 7 days (reference value: 9.21 +/- 0.32 /mm3); details: in vivo, 168 h, time 7 day
# [20] = Acute toxicity in Swiss albino mouse assessed as absolute heart weight at 5 to 300 mg/kg, po administered once and observed for 7 days; details: in vivo, 168 h, dose 5-300 mg/kg, time 7 day; method in brief: as §1
# [21] = Acute toxicity in Swiss albino mouse assessed as relative kidney weight at 5 to 300 mg/kg, po administered once and observed for 7 days; details: in vivo, 168 h, dose 5-300 mg/kg, time 7 day; method in brief: as §1
# [22] = Acute toxicity in Swiss albino mouse assessed as bilirubin level at 50 mg/kg, po administered once and observed for 7 days (reference value: 0.44 +/- 0.06 mg/dl); details: in vivo, 168 h, time 7 day
# [23] = Acute toxicity in Swiss albino mouse assessed as bilirubin level at 5 mg/kg, po administered once and observed for 7 days (reference value: 0.44 +/- 0.06 mg/dl); details: in vivo, 168 h, time 7 day
# [24] = Acute toxicity in Swiss albino mouse assessed as WBC level at 50 mg/kg, po administered once and observed for 7 days (reference value: 8.55 +/- 2.71 /mm3); details: in vivo, 168 h, time 7 day
# [25] = Acute toxicity in Swiss albino mouse assessed as SGOT level at 50 mg/kg, po administered once and observed for 7 days (reference value: 22.94 +/- 4.04 U/L); details: in vivo, 168 h, time 7 day
# [26] = Acute toxicity in Swiss albino mouse assessed as relative liver weight at 5 to 300 mg/kg, po administered once and observed for 7 days; details: in vivo, 168 h, dose 5-300 mg/kg, time 7 day; method in brief: as §1
# [27] = Acute toxicity in Swiss albino mouse assessed as bilirubin level at 300 mg/kg, po administered once and observed for 7 days (reference value: 0.44 +/- 0.06 mg/dl); details: in vivo, 168 h, time 7 day
# [28] = Acute toxicity in Swiss albino mouse assessed as ALP level at 5 mg/kg, po administered once and observed for 7 days (reference value: 123.22 +/- 16.04 U/L); details: in vivo, 168 h, time 7 day
# [29] = Acute toxicity in Swiss albino mouse assessed as protein level at 5 mg/kg, po administered once and observed for 7 days (reference value: 2.01 +/- 0.11 mg/ml); details: in vivo, 168 h, time 7 day
# [30] = Acute toxicity in Swiss albino mouse assessed as SGOT level at 5 mg/kg, po administered once and observed for 7 days (reference value: 22.94 +/- 4.04 U/L); details: in vivo, 168 h, time 7 day
# [31] = Acute toxicity in Swiss albino mouse assessed as relative spleen weight at 5 to 300 mg/kg, po administered once and observed for 7 days; details: in vivo, 168 h, dose 5-300 mg/kg, time 7 day; method in brief: as §1
# [32] = Acute toxicity in Swiss albino mouse assessed as WBC level at 300 mg/kg, po administered once and observed for 7 days (reference value: 8.55 +/- 2.71 /mm3); details: in vivo, 168 h, time 7 day
# [33] = Acute toxicity in Swiss albino mouse assessed as triglyceride level at 5 mg/kg, po administered once and observed for 7 days (reference value: 81.12 +/- 7.75 mg/dl); details: in vivo, 168 h, time 7 day
# [34] = Acute toxicity in Swiss albino mouse assessed as SGPT level at 300 mg/kg, po administered once and observed for 7 days (reference value: 12.65 +/- 2.98 U/L); details: in vivo, 168 h, time 7 day
# [35] = Acute toxicity in Swiss albino mouse assessed as triglyceride level at 50 mg/kg, po administered once and observed for 7 days (reference value: 81.12 +/- 7.75 mg/dl); details: in vivo, 168 h, time 7 day
SMILES,Activity [1] [mg/dL],Activity [2] [mg/dL],Activity [3] [g/dL],Activity [4] [mg/dL],Activity [5],Activity [6] [g/dL],Activity [7] [mg/dL],Activity [8] [thousands/mm3],Activity [9] [U/L],Activity [10] [million/mm3],Activity [11],Activity [12],Activity [13] [g],Activity [14],Activity [15] [U/L],Activity [16] [mg/dL],Activity [17],Activity [18] [mg/dL],Activity [19] [million/mm3],Activity [20],other results
COc1ccc2c(c1)c(Cc1ccc(OC(C)CN(C)C)cc1)c(-c1cc(OC)c(OC)c(OC)c1)n2Cc1ccc(OC(C)CN(C)C)cc1 (stereo not given),0.12,108.65,15.21,86.58,Non-Toxic,15.83,0.14,6.23,18.69,9.12,Non-Toxic,Non-Toxic,23.48,Non-Toxic,84.85,0.12,Non-Toxic,108.72,7.96,Non-Toxic,Activity [21]: Non-Toxic; Activity [22]: 0.39 mg/dL; Activity [23]: 0.34 mg/dL; Activity [24]: 7.5 thousands/mm3; Activity [25]: 33.28 U/L; Activity [26]: Non-Toxic; Activity [27]: 0.36 mg/dL; Activity [28]: 87.76 U/L; Activity [29]: 1.57 mg/mL; Activity [30]: 28.86 U/L; Activity [31]: Non-Toxic; Activity [32]: 5.6 thousands/mm3; Activity [33]: 105.82 mg/dL; Activity [34]: 19.12 U/L; Activity [35]: 83.99 mg/dL
COc1ccc2c(c1)c(Cc1ccc(OCCN(C)C)cc1)c(-c1cc(OC)c(OC)c(OC)c1)n2Cc1ccc(OCCN(C)C)cc1,0.14,121.96,17.01,91.2,Non-Toxic,16.59,0.15,6.73,15.07,9.67,Non-Toxic,Non-Toxic,21.31,Non-Toxic,106.88,0.12,Non-Toxic,132.33,9.45,Non-Toxic,Activity [21]: Non-Toxic; Activity [22]: 0.35 mg/dL; Activity [23]: 0.3 mg/dL; Activity [24]: 4.86 thousands/mm3; Activity [25]: 21.92 U/L; Activity [26]: Non-Toxic; Activity [27]: 0.36 mg/dL; Activity [28]: 97.53 U/L; Activity [29]: 1.61 mg/mL; Activity [30]: 22.11 U/L; Activity [31]: Non-Toxic; Activity [32]: 5.53 thousands/mm3; Activity [33]: 63.83 mg/dL; Activity [34]: 16 U/L; Activity [35]: 91.7 mg/dL
